Screening data: PubChem, several laboratories
The sample as a whole holds a higher share of hits than the screen did.
zfTRPN1 agonist: zebrafish TRPN1 (NompC) channel agonism; HEK293 zebrafish TRPN1-YFP, Fluo-8 calcium fluorescence; 100% = response to 87 µM carbachol; activation, % at 3 µM; 0.18% of 220,000 active; AID 1424;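 active means activation above its plate's cutoff, the mean activation of test wells on that plate plus 3 SD, cut at about 19% in these data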;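 further: 0% = DMSO alone and 100% = 87 µM carbachol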
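Material: zebrafish TRPN1-YFP in HEK293 cells. Doses: one dose of 3 µM, 0.3% DMSO. Incubation: dye 1 h 37 °C plus 30 min RT. Measured by: intracellular calcium fluorescence with Fluo-8.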
ROMK primary: human ROMK K+ channel modulation, primary screen; 2% of 130,000 active; Tet-inducible ROMK, thallium flux fluorescence; actives lie on both sides; B-score at 10 µM;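 active means signal ratio slope over the read window, or its plate-corrected B-score, at least 3 SD from the plate mean, either direction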;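 further: B-score of the F/F0 ratio slope over 7 to 12 s after thallium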
Target sequence (P48048 whole entry, looked up): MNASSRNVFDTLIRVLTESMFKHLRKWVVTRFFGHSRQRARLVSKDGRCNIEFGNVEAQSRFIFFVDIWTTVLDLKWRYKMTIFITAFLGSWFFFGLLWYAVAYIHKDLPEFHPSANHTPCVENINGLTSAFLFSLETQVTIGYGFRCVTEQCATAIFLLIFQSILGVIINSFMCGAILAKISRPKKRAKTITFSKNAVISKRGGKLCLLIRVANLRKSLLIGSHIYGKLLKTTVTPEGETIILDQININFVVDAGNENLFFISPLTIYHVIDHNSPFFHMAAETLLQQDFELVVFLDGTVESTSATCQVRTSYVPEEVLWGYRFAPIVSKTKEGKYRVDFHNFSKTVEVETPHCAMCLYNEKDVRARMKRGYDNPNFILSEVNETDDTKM
ABCB1 block: inhibitors of human ABCB1 transporter, ABCG2 counter-screen. P08183. CCRF-Adr cells, JC-1 efflux, flow cytometry. inhibition, % at 6.6 µM. 0.067% of 190,000 active; in the data active means inhibition above about 40%;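 further: 0% = vehicle and 100% = reference inhibitor; higher value means more JC-1 retained so stronger ABCB1 efflux block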
Biofilm kill mix: mixture kills Candida albicans biofilm cells; C. albicans biofilm persisters + clotrimazole, fluorescence viability; primary screen in compound mixtures of four per well; inhibition, % at 7.6 µM; 0.02% of 120,000 active;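 active means inhibition above 30.3% in the primary screen of four-compound pools, then above 30% when the compound was retested; inconclusive means passed the primary limit but could not be retested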;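 further: compounds exposed to preformed 24 h biofilms for 48 h; 0% = untreated biofilm control and 100% = clotrimazole plus chlorhexidine kill blank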
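System: C. albicans CAF4-2 wild-type biofilms; Medium: RPMI/MOPS medium, pH 7.0; Reagent: Clotrimazole, 50 µg/mL; Times: biofilm formation 24 h, compound exposure 48 h, 37 °C; Detection: 2-h Alamar Blue fluorescence, 535/590 nm excitation/emission; Evaluation: percent inhibition of biofilm viability.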
ABCG2 inh: inhibitors of human ABCG2 transporter, ABCB1 counter-screen; inhibition, % at 6.6 µM; 0.1% of 190,000 active; Q9UNQ0; AID 1325; IgMXP3 cells, JC-1 efflux, flow cytometry;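 active means inhibition above 80%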;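 further: 0% = DMSO and 100% = nicardipine control wells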
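Test system: IgMXP3 cells (ABCG2) mixed with DDAO far-red-labelled CCRF-Adr cells (ABCB1). Reagent: JC-1 transporter substrate. Compound dosing: single test compound dose, 6.6 µM final. Times: 10 min compound exposure, 25 °C. Detection: flow cytometry of retained JC-1 fluorescence. Read-out basis: efflux inhibition in percent versus controls. Controls: nicardipine and DMSO wells.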
TRPML3 ag: agonists of human TRPML3 channel; Q8TDD5; HEK293 TRPML3-YFP, Fluo-8 calcium fluorescence; 100% = the carbachol control signal; activation, % at 3 µM; 0.29% of 220,000 active;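 active means activation above its plate's cutoff, the mean activation of the plate's test wells plus 3 SD, cut at about 12% in these data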;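 further: 0% = DMSO only wells and 100% = carbachol wells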
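Test system – HEK293 line with stable expression of human TRPML3-YFP channel · Control set – carbachol 87 µM final as high control (100%), DMSO as low control (0%) · Signal – Fluo-8 calcium dye fluorescence, ex 470-495, em 515-575 nm · Incubation – 1-h 37 °C dye load, 5-s basal, 120-s post-compound reads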
ROMK retest: retested hit modulating human ROMK potassium channel | shares compounds with ROMK primary | ROMK thallium flux, fluorescence ratio; stronger effect = lower value | normalized thallium flux (F/F0 slope) at 10 µM | 54% of 3,000 active | AID 1917;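 active means Flux at 10 µM at least 3 SD below or above vehicle control mean in one or both replicates; inconclusive means no clear call, values can overlap the other calls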
* marks the source's active call; other numbers are inactive results.

For COc1ccc(N/N=C(\C#N)C(N)=O)cc1 the results were zfTRPN1 agonist 1, ABCB1 block 0, Biofilm kill mix 15, ABCG2 inh 1 and TRPML3 ag 1.
O=C(Nc1ccc(Cl)cc1)N1CCCN(Cc2ccc(F)cc2)C1 was read as zfTRPN1 agonist 0, ROMK primary -2.7*, ABCB1 block 1, ABCG2 inh 3, TRPML3 ag 1 and ROMK retest 0.056*.
Screening O=C(C1CCCN(S(=O)(=O)c2cccc3nsnc23)C1)N1CCc2ccccc21 (centres undefined) returned zfTRPN1 agonist 3, ROMK primary -1.4, ABCB1 block 2, ABCG2 inh 41 and TRPML3 ag 1.
For COc1cc(C(=O)Nc2ccc3c(c2)C(=O)c2ccccc2C3=O)cc(OC)c1OC the results were zfTRPN1 agonist 0, ABCB1 block 0, Biofilm kill mix 16, ABCG2 inh 3 and TRPML3 ag 0.
`COc1ccc(OC)c(C2C(C#N)=C(N)Oc3cc(N)ccc32)c1` (centres undefined) gave zfTRPN1 agonist 2, ABCB1 block 0, ABCG2 inh -1 and TRPML3 ag 1.
Cc1noc(C)c1COc1ccc(CC(=O)NCc2ccccc2)cc1 was read as zfTRPN1 agonist -1, ROMK primary 3.1*, ABCB1 block 0, Biofilm kill mix -4, ABCG2 inh 1, TRPML3 ag 0 and ROMK retest 0.1*.
Screening CN1CCC(NC(=O)c2cccs2)CC1 returned zfTRPN1 agonist 1, ABCB1 block 0, ABCG2 inh 1, TRPML3 ag 0 and ROMK retest 0.075.
`CCOc1cccc2sc(N(CCCN(C)C)C(=O)Cc3ccccc3)nc12` gave zfTRPN1 agonist 3, ROMK primary -3.2*, ABCB1 block 1, Biofilm kill mix 10, ABCG2 inh 0, TRPML3 ag 1 and ROMK retest 0.057*.
Screening CCCC(c1nnnn1C(C)(C)CC)N(CCCO)Cc1cc2cc(C)cc(C)c2[nH]c1=O (centres undefined) returned zfTRPN1 agonist -1, ROMK primary -3.7*, ABCB1 block 1, ABCG2 inh 4, TRPML3 ag 0 and ROMK retest 0.055*.
For C=CCOc1c(Br)cc(/C=N/O)cc1OCC the results were zfTRPN1 agonist -3, ROMK primary -3.8*, ABCB1 block 0, Biofilm kill mix -3, ABCG2 inh 12, TRPML3 ag 0 and ROMK retest 0.057*.
CCCCCCCn1c(=N)n(CC(O)c2ccco2)c2ccccc21 (centres undefined) was read as zfTRPN1 agonist 0, ROMK primary -4.3*, ABCB1 block 0, Biofilm kill mix 32, ABCG2 inh 8, TRPML3 ag 0 and ROMK retest 0.061*.
O=C(CSc1nnnn1C1CC2CCC1C2)Nc1ccnc2ccccc12 (centres undefined) was read as zfTRPN1 agonist 13, ABCB1 block 2, ABCG2 inh 8, TRPML3 ag 5 and ROMK retest inconclusive.
COc1ccc2cc3cc(C(=O)NCCN4CCN(c5ccccc5F)CC4)oc3nc2c1 was read as zfTRPN1 agonist 1, ABCB1 block 2, ABCG2 inh 6 and TRPML3 ag 0.
`Fc1ccc2[nH]c3c(N4CCN(c5ccccc5)CC4)ncnc3c2c1` gave zfTRPN1 agonist 9, ROMK primary -0.48, ABCB1 block 1, ABCG2 inh 4, TRPML3 ag 7 and ROMK retest 0.076.
`C/C(=N/NC(=O)CNc1ccc(Cl)cc1C)c1ccc(C)cc1` gave zfTRPN1 agonist 2, ROMK primary 12*, ABCB1 block 2, Biofilm kill mix 17, ABCG2 inh 22, TRPML3 ag 1 and ROMK retest 0.078.
Screening Cc1ccc(N=Nc2c(C)[nH][nH]c2=O)c(C)c1 returned zfTRPN1 agonist -2, ROMK primary 1.3*, ABCB1 block 1, ABCG2 inh 3, TRPML3 ag -1 and ROMK retest 0.088.
For CCCCNC(=O)CN1C(=O)c2cccc(N)c2C1=O the results were zfTRPN1 agonist 0, ROMK primary -2.5, ABCB1 block 1, Biofilm kill mix 5, ABCG2 inh 4, TRPML3 ag 0 and ROMK retest 0.055*.
Cc1cccc(OCCSc2nc(N)cc(N)n2)c1 was read as zfTRPN1 agonist -1, Biofilm kill mix 16 and TRPML3 ag 0.
`C[C@]12CCC(=O)C=C1CC[C@@H]1[C@@H]2CC[C@@]2(C)[C@H]1CC[C@]2(O)C(=O)CO` gave zfTRPN1 agonist 0, ABCB1 block -1, Biofilm kill mix -7, ABCG2 inh -2 and TRPML3 ag 0.
Screening CS(=O)(=O)Nc1ccc(C(=O)Nc2ccccc2C(=O)N2CCCC2)cc1 returned zfTRPN1 agonist 2, ABCB1 block 0, ABCG2 inh 1, TRPML3 ag 1 and ROMK retest 0.08.
`OCCN(CC(O)Cn1ccc2ccccc21)CC(O)Cn1ccc2ccccc21` (centres undefined) gave zfTRPN1 agonist 3, ROMK primary -4.8*, ABCB1 block 0, ABCG2 inh 1, TRPML3 ag 3 and ROMK retest 0.056*.
CC(C)CCN1CCN(CC#Cc2ccccc2)CC1CCO (centres undefined) was read as zfTRPN1 agonist 1, ROMK primary 0.44, ABCB1 block 1, Biofilm kill mix 24, ABCG2 inh 5 and TRPML3 ag 1.
For CC(C)c1ccc(/C=C(\c2nc3ccccc3[nH]2)S(=O)(=O)c2ccccc2)cc1 the results were zfTRPN1 agonist -1, ROMK primary -3.7*, ABCB1 block 9, Biofilm kill mix 5, ABCG2 inh 5, TRPML3 ag -1 and ROMK retest 0.06*.
CC(C)(C)NCC(O)COc1ccccc1C(=O)CCc1ccccc1 (centres undefined) was read as zfTRPN1 agonist 2, ROMK primary -3.9*, ABCB1 block 1, ABCG2 inh 2, TRPML3 ag 1 and ROMK retest 0.05*.
`N#C/C(=C\C1CC=CCC1)c1nc2ccccc2[nH]1` (centres undefined) gave zfTRPN1 agonist 0, ROMK primary -7*, ABCB1 block 0, ABCG2 inh -1, TRPML3 ag 0 and ROMK retest 0.045*.
Screening CC1(c2ccccc2)CC(C)(C)N(C(=O)C2CCCO2)c2ccccc21 (centres undefined) returned zfTRPN1 agonist -2, ROMK primary -3.6*, ABCB1 block 1, ABCG2 inh 4, TRPML3 ag -1 and ROMK retest 0.058*.
